The source of these data is ChEMBL document CHEMBL2396523, “The synthesis of isopropylidene mRNA cap analogs modified with phosphorothioate moiety and their evaluation as promoters of mRNA translation” (Bioorg Med Chem Lett, 2013).

A short description of series [1]: Translational activity in human immature DC assessed as time point of maximal protein expression by bioluminescence assay. Format: functional. Summed up: (§1)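 Luciferase-coding mRNAs made by T7 RNA polymerase in vitro transcription with the respective cap, electroporated into human immature dendritic cells. Luciferase activity measured over 72 h after electroporation, duplicate measurements. Mathematical modeling of the time course gave translational efficiency, time of maximal protein expression and total protein expression.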

Series [2] deals with Eukaryotic translation initiation factor 4E (Mus musculus) (UniProt P63073). The series is described as follows: Binding affinity to mouse eIF4E by fluorescence quenching assay. Summed up: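 Murine eIF4E titrated with cap analog solution; intrinsic Trp fluorescence quenching recorded at 337 nm with excitation at 280 nm. Equilibrium association constant (KAS) of the cap analog–eIF4E complex derived from the titration curves.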

The species named for a further series is Oryctolagus cuniculus. Description: Translational activity in Flexi rabbit reticulocyte lysate assessed as luciferase mRNA activity after 60 mins relative to m7GpppG. Format: functional. The gist of the method: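 Luciferase mRNAs capped by in vitro transcription, added at several concentrations to rabbit reticulocyte lysate optimized for cap-dependent translation. Luminometry of luciferase activity 60 min after mRNA addition. Translation efficiency taken from slope of luciferase activity versus mRNA concentration, averaged over replicate experiments.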

Series [3] is described as follows: Translational activity in human immature DC assessed as total protein expression after 72 hrs by bioluminescence assay relative to m2 7,3'-OGpppG. The series is classed as functional. Summed up:
as §1

The species named for another series is Homo sapiens. The series is described as follows: Translational activity in human immature DC assessed as luciferase mRNA activity after 72 hrs by bioluminescence assay relative to m2 7,3'-OGpppG. The series is classed as functional. The gist of the method: as §1
Series [4] can be described thus: Drug degradation in aqueous buffer at pH 2 after 4.5 hrs by RP HPLC analysis. Format: physicochemical. Particulars: pH 2, 4.5 h. The gist of the method:
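Isopropylidene removal done in aqueous buffer at pH 2, 37 °C, for 4.5 h. Reaction progress followed by RP HPLC.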

Sequence of Eukaryotic translation initiation factor 4E (Mus musculus) (P63073 whole entry): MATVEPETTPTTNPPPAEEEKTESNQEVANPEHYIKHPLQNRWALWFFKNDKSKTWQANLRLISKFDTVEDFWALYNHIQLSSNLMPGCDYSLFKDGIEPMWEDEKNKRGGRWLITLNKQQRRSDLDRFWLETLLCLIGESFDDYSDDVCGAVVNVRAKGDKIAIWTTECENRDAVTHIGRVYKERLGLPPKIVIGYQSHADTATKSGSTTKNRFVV

Regarding `CO[C@H]1[C@@H](O)[C@H](n2c[n+](C)c3c(O)nc(N)nc32)O[C@@H]1COP(=O)(O)OP(=O)([O-])OP(=O)(O)OC[C@H]1O[C@@H](n2cnc3c(=O)[nH]c(N)nc32)[C@H](O)[C@@H]1O`, in series [1], the TIME amounted to 9.25 h. In series [2], the Ka came to 10.2 µM⁻¹. Moreover, in the series filed under Oryctolagus cuniculus, the Ratio amounted to 1.32.

Consider `C[n+]1cn([C@@H]2O[C@H](COP(=O)(O)OP(=O)([O-])OP(=O)(O)OC[C@H]3O[C@@H](n4cnc5c(=O)[nH]c(N)nc54)[C@H](O)[C@@H]3O)[C@@H]3OC(C)(C)O[C@H]32)c2nc(N)nc(O)c21`, for which, in series [2], the Ka worked out at 2.9 µM⁻¹. For the same compound, the Ratio in the series listed under Oryctolagus cuniculus came out at 0.8.

Take `C[n+]1cn([C@@H]2O[C@H](COP(=O)([O-])OP(=O)(S)OP(=O)(O)OC[C@H]3O[C@@H](n4cnc5c(=O)[nH]c(N)nc54)[C@H](O)[C@@H]3O)[C@@H]3OC(C)(C)O[C@H]32)c2nc(N)nc(O)c21` (mixture of isomers; 2a): the Ratio is 1.62 in series [3], 1.23 in the series listed under Homo sapiens and 1.33 in the series listed under Oryctolagus cuniculus. Moreover, the TIME in series [1] turned out to be 11.1 h. Moreover, in series [2], the Ka came to 5.6 µM⁻¹.

Regarding `C[n+]1cn([C@@H]2O[C@H](COP(=O)([O-])OP(=O)(S)OP(=O)(O)OC[C@H]3O[C@@H](n4cnc5c(=O)[nH]c(N)nc54)[C@H](O)[C@@H]3O)[C@@H]3OC(C)(C)O[C@H]32)c2nc(N)nc(O)c21` (mixture of isomers; 2b) [listing 1 of 2 here], the Stability result in series [4] is given as “Stable”.

As to `C[n+]1cn([C@@H]2O[C@H](COP(=O)([O-])OP(=O)(S)OP(=O)(O)OC[C@H]3O[C@@H](n4cnc5c(=O)[nH]c(N)nc54)[C@H](O)[C@@H]3O)[C@@H]3OC(C)(C)O[C@H]32)c2nc(N)nc(O)c21` (mixture of isomers; 2b) [listing 2 of 2 here], the Ratio in series [3] came to 0.97; in the series listed under Homo sapiens, 1.08; in the series listed under Oryctolagus cuniculus, 1.16. Besides, the TIME in series [1] came to 8.9 h. The same compound returned a Ka in series [2] of 9.2 µM⁻¹.
